Rows were chosen to be rich in hits. Some 3.5% of all compounds tested hit in one or more screens of this group.
rRNA inh HTS = reduced GFP signal of wild-type E. coli, primary screen, bacterial rRNA inhibitor project, GFP/RFP fluorescence, OD600, single point; E. coli WT GFP vs humanized-ribosome RFP mutants, 24 h; hits give low values; DMSO median 0, no signal -100; GFP signal change (wild-type ribosome), % (concentration not given with the values); 350,000 tested, 1.6% active;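 active means significant combined selectivity score with lowered wild-type GFP, culture density cut under 30%, mutant RFP and density less affected; inactive means any of these conditions unmet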
PGC1a acetyl inh = inhibitors of PGC1a acetylation signal, primary screen, cell-based, U2OS, AlphaScreen, inhibitor mode | inhibition, % at 15.6 µM | AlphaScreen anti-acetyl-lysine; with virally co-expressed GCN5 acetyltransferase | 350,000 tested, 0.17% active;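 active means every replicate shows inhibition of at least 40%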;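 further: 0% = neutral control wells and 100% = positive control wells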
Env fusion inh = inhibitors of HIV-1 Env-driven cell-cell fusion, primary screen, HeLa-JRFL effector, CEM21 target cells, luciferase; inhibition, % at 12.3 µM; 360,000 tested, 1.1% active; AID 651610, 2012;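 active means mean replicate inhibition score of at least 50 and every replicate individually at or above 50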;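 further: 0% = plate neutral controls and 100% = maraviroc near 300 nM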
FGF22 binding = binders of human FGF22 protein, primary screen, FGF22 synaptogenesis inhibitor project, biophysical, thermal shift, single point | activity (Tm shift, normalised), % at 9.99 µM | AID 651658, 2012 | recombinant FGF22 thermal shift, SYPRO orange fluorescence; percent of sucrose octasulfate shift, DMSO zero | 340,000 tested, 1.5% active | Fibroblast growth factor 22 (Homo sapiens), Q9HCT0;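 active means mean Tm shift, scaled 0 neutral to 100 positive control, at about 1.3% or above, every replicate too, limit read from the data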
Target sequence (Q9HCT0 whole entry, looked up): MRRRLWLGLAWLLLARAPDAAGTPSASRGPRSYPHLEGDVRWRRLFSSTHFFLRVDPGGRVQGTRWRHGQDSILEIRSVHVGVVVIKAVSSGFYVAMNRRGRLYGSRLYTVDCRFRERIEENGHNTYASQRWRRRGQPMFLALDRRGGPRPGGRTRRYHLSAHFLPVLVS
ERAP1 inh = human ERAP1 aminopeptidase inhibitors, primary screen, biochemical, single point, plate reader; recombinant ERAP1, Leu-AMC fluorescence, 60 min; AID 652197, 2013; 340,000 tested, 0.15% active; inhibition, % at 10.7 µM; Endoplasmic reticulum aminopeptidase 1 (Homo sapiens), Q9NZ08;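 active means mean replicate inhibition of at least 30%, or all replicates individually reaching that 30% level; inactive means mean below 30% and not every replicate reaching it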;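 further: 0% = neutral control wells and 100% = L-leucinethiol positive control wells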
Cneo AK release = Cryptococcus neoformans cell lysis inducers, primary screen, AK release luminescence, single concentration; C. neoformans lysis, adenylate kinase release luminescence, 4 h; normalised: neutral wells 0, clomiphene wells 100; 360,000 tested, 0.2% active; lysis activity, % at 15 µM; AID 651654, 2012;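 active means mean lysis activity across replicates of at least 80%, whatever share of replicates individually reach that level; inactive means mean lysis activity below 80%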
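Test system: log-phase Cryptococcus neoformans yeast cells. Input: 5 × 10^6 yeast cells/mL. Medium: fresh YPD growth medium. Doses: single dose. Incubation: static 4 h at 37 °C with compound, 1 h detection. Measured by: luminescent adenylate kinase detection reagent. Read-out: signal increase indicating cell lysis. Benchmarks: Clomiphene.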
Starred values were filed as active, the others as inactive; i = inactive; . = no result shown; ! = repeats disagree; [ ] = dose if it differs, or a comment.

SMILES | rRNA inh HTS | PGC1a acetyl inh | Env fusion inh | FGF22 binding | ERAP1 inh | Cneo AK release
CC1=Nc2cc(C(=O)NCC3CCCO3)ccc2Sc2ccc(Br)cc21 (stereo unspecified) | -21.8* | -1.7 | 11.8 | 0.0 | 1.3 | 0.2
CSc1ccccc1NC(=O)c1ccccc1N(C)S(C)(=O)=O | . | -5.4 | 11.9 | . | . | -0.3
Cc1nn(-c2ccccc2)c(Cl)c1/C=C1\SC(=S)NC1=O | . | 5.5 | . | . | . | .
CCOC(=O)N1CCN(C(=O)COc2cccc3c2CCN(Cc2cccc(C)c2)C3=O)CC1 | -25.2* | . | 42.1 | 0.4 | -2.6 | .
CC(CCCN(C)C)C(Cc1ccccc1)c1ccccc1 (stereo unspecified) | -47.5* | 4.8 | 6.5 | -0.1 | -0.1 | 1.9
CC(=O)Nc1ccc(N2C(=O)CSC2c2cccc([N+](=O)[O-])c2)cc1 (stereo unspecified) | 15.8 | -0.3 | 21.9 | 43.6* | -3.2 | .
COC(=O)c1ccc(OCC(=O)c2ccc(C)c(C)c2)cc1 | -12.7 | . | 10.4 | -0.1 | -0.2 | .
CC1=Nc2cc(C(=O)O)ccc2Sc2ccc(Br)cc21 | -5.1 | -1.0 | -8.6 | -0.2 | -1.3 | -4.3
CC(=O)Nc1cc(OC(C)=O)c2nonc2c1OC(C)=O | . | 44.2* | . | . | . | 0.4
COc1cc(/C=C(\CC(=O)O)c2nc3ccccc3s2)cc(OC)c1O | -27.5 | -2.7 | -9.8 | 43.1* | 7.8 | .
CCOc1ccc(C(=O)NCC(=O)NC(C)c2ccc(-n3ccnc3)cc2)cc1OCC (stereo unspecified) | 3.4 | -8.3 | -0.3 | -0.1 | 0.7 | -2.1
CCN(CC)c1ccc(/C=C(\C#N)C(=O)c2ccc(Br)cc2)cc1 | . | . | 6.1 | . | . | .
O=C(NCc1ccccn1)C1CCN(S(=O)(=O)N2CCC3(CC2)OCCO3)CC1 | . | 18.2 | -3.5 | . | . | 0.2
Cc1ccc(NC(=S)NC2CCSc3ccccc32)cc1 (stereo unspecified) | -44.3* | . | -2.9 | -0.1 | -1.7 | 7.7
CN1c2ccc(-c3ccc(F)cc3)cc2[C@@H]2[C@@H](CCN2S(=O)(=O)c2cccc(F)c2)[C@@H]1CO | 0.9 | -12.9 | . | 0.0 | -3.1 | 1.3
COC(=O)c1sc(C(F)(F)F)c(-c2ccccc2)c1S(=O)(=O)N1CCCC1 | -26.0* | -5.2 | 33.0 | 0.0 | -0.7 | 0.5
O=[N+]([O-])c1cc(C(F)(F)F)ccc1NCCCCNS(=O)(=O)c1ccc2ccccc2c1 | . | -6.0 | 62.3* | . | . | 14.3
CC1CCCN(C(=O)COc2ccc3c(c2)OCO3)C1 (stereo unspecified) | 4.5 | -2.2 | -0.1 | -0.1 | -0.9 | -3.3
N=c1sccn1CC(=O)Nc1ccccc1Sc1ccccc1 | 9.8 | 72.9* | -3.0 | 0.3 | -1.7 | .
CCOc1ccc(-c2c[n+]3c(n2-c2ccccc2)CCCCC3)cc1 | -38.6* | . | 40.8 | 0.2 | -1.9 | .
O=C(NC(=S)Nc1ccc(CN2CCCCC2)cc1)c1ccco1 | 9.9 | 3.3 | 5.0 | 43.4* | 0.4 | .
O=S(=O)(Nc1cccc(-c2cn3c(n2)SCC3)c1)c1ccccc1F | 1.1 | 1.4 | i | 0.1 | 36.6* | -1.6
COc1cc2c(c3ccccc13)CCCC2=O | -7.2 | 12.6 | -96.9 | 43.2* | -3.2 | 2.8
NC(=S)Nn1c(CCC(=O)O)ccc1-c1ccccc1 | 10.3 | . | 9.9 | 0.2 | -4.6 | .
Cc1ccc(C(O)CN2C3=NCCCN3c3ccccc32)cc1 (stereo unspecified) | 5.6 | -2.2 | . | 0.0 | -0.6 | -4.0
SMILES | rRNA inh HTS | PGC1a acetyl inh | Env fusion inh | FGF22 binding | ERAP1 inh | Cneo AK release
O=C(COC(=O)c1ccc2ccccc2n1)Nc1cccc(S(=O)(=O)NC2=NCCCCC2)c1 | 3.1 | . | -0.7 | 43.2* | 0.4 | .
Cc1cc(C)c2[nH]c(=O)c(C(c3nnnn3Cc3ccc4c(c3)OCO4)N3CCCCC3)cc2c1 (stereo unspecified) | . | 19.0 | . | . | . | .
C[C@@H]1CCCCO[C@@H](CN(C)C(=O)C2CCCCC2)[C@@H](C)CN([C@@H](C)CO)C(=O)c2cc(NC(=O)Nc3ccccc3)ccc2O1 | 1.5 | 0.7 | -6.9[16.7 µM] | -0.2 | -0.8 | -0.3
NS(=O)(=O)c1ccc(CCNC(=O)c2ccc(Br)s2)cc1 | 16.0 | . | 11.8 | 43.2* | 3.4 | .
N#CC1(NC(=O)CSc2nc3ccccc3s2)CCCCC1 | -1.8 | 5.6 | . | -0.1 | 1.6 | 2.0
COn1c(-c2ccccc2)nc2ccc(Cl)cc21 | . | -4.9 | -216.8 | . | . | -3.4
CCOC(=O)c1cc2c(C)n(-c3ccc(OCC)cc3)c(C)c2ccc1=O | . | -13.4 | 61.1* | . | . | -1.6
Cc1cccc(NC(=O)CC23CC4CC(C2)CC(n2nnc(C)n2)(C4)C3)c1 | -22.6* | . | . | 0.1 | -0.4 | -1.0
CC(C)CC(=O)NC(=S)NCCc1ccccc1 | . | -1.8 | -42.0 | . | . | 11.4
COc1ccc2c3c(n(C)c2c1)[C@@H](CO)N(C(=O)c1ccncc1)CC31CCN(C)CC1 | 3.0 | . | . | . | . | .
Cc1ccc(NS(=O)(=O)c2ccc(C(=O)NCC3CCCO3)cc2)cc1 (stereo unspecified) | 2.3 | . | 11.1 | 43.7* | 1.8 | .
COC(=O)C1=C(NC(=O)c2ccccc2C)CCS1 | -10.0 | . | 3.5 | 0.2 | 0.7 | .
CC1Cc2ccccc2N1C(=O)c1cnc2ccccn2c1=O (stereo unspecified) | . | -13.4 | -61.0 | . | . | 1.8
C[C@@H]1CN([C@H](C)CO)C(=O)c2cc(NS(=O)(=O)c3ccc(F)cc3)ccc2O[C@@H]1CN(C)Cc1ccc(Cl)c(Cl)c1 | -4.5 | . | -2.8 | 0.8 | -3.0 | 2.4
COc1ccc(NC(=O)CCNS(=O)(=O)c2cccc3nsnc23)cc1 | -9.4 | 6.3 | 5.8 | 0.2 | -4.5 | .
FC(F)(F)COc1nc(N/N=C/c2cccnc2)nc(N2CCCCC2c2ccccn2)n1 (stereo unspecified) | -33.4* | -6.3 | -6.8 | 0.2 | -1.2 | 8.0
Cc1cc(OCC(=O)NCC(c2cccs2)N2CCOCC2)ccc1C(C)C (stereo unspecified) | -2.8 | -1.8 | 58.6* | -0.2 | 2.9 | 3.3
CC1CCN(C(=O)c2ccc3c(c2)C(=O)c2ccccc2-3)CC1 | -14.2 | 3.2 | -1.8 | 0.0 | 0.0 | -0.3
Cc1c(Cl)ccc(S(=O)(=O)NCCN2CCOCC2)c1Cl | 5.3 | . | 1.0 | 0.0 | -4.0 | -1.1
C/C(=N\NC(=O)C1COc2ccccc2O1)c1cc2ccccc2o1 (stereo unspecified) | 3.7 | -10.9 | -12.6 | 44.0* | -2.8 | 10.5
CCc1nc2ccc(C(=O)Nc3cc(-c4ccccc4)ccc3OC)cn2c1N(C)Cc1nccs1 | 20.6 | 0.9 | . | 43.4* | 5.8 | -2.2

Source: PubChem BioAssay (Broad Institute)
